Laboratory results: PMC8203602 (Clinical Pharmacology : Advances and Applications, 2021)
Marks after values point to notes of the source that are not given here.

Tests used:
neutrophils = experiment: Clinical laboratory neutrophil counts; format: in vivo, human; details: 50 mg BID group
IL-6 [1] = experiment: Ex vivo lipopolysaccharide-stimulated whole blood PD assay, IL-6; format: cell-based, human
In short: (§1)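 Healthy adults were dosed orally, fasted. 10 mL blood was drawn: SAD pre-dose, 1, 12 and 24 h; MAD days 1 and 7 pre-dose, 4 and 12 h. Each analyte was read unstimulated, after ex vivo LPS, and after LPS plus 10 μM added test compound. Values were scaled to % day 1 pre-dose (LPS as maximum signal, spiked LPS as maximum inhibition). Plasma levels vs % inhibition were fit by inhibitory Emax (E0, Imax, IC50).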

IL-1β = experiment: Ex vivo lipopolysaccharide-stimulated whole blood PD assay, IL-1β; format: cell-based, human
In short: as §1

[2] = Plasma pharmacokinetics, multiple ascending dose cohorts; format: in vivo, human; details: for Tmax at 7 day: median (range)
[3] = Plasma pharmacokinetics, single ascending dose cohorts; format: in vivo, human; details: for Tmax / half-life / AUC(0-inf) / AUC(0-t) / Cmax / Vd/F: human, plasma, oral; for CL/F: fasted, mean ± SD
murine model of NOMID = details: cited from earlier work
[4] = system: rat streptococcal cell wall arthritis model; details: cited from earlier work
[5] = system: p-HSP27 (phosphorylated heat shock protein 27); experiment: Ex vivo lipopolysaccharide-stimulated whole blood PD assay, p-HSP27; format: cell-based, human; details: inhibitory Emax model, all SAD/MAD cohorts
In short: as §1

TNF-α = experiment: Ex vivo lipopolysaccharide-stimulated whole blood PD assay, TNF-α; format: cell-based, human
In short: as §1

[6] = Safety and tolerability assessments; format: in vivo, human; details: for Deaths / Discontinuations due to TEAEs / Number of TEAEs / Patients reporting TEAEs / Serious TEAEs: ATI-450 n=24
IL-6 [7] = experiment: Human whole blood stimulated with IL-1β, IL-6 inhibition; format: cell-based; details: data not shown
[8] = inhibitory Emax model, all SAD/MAD cohorts
[9] = maximum observed (up to), versus baseline
[10] = SAD and MAD cohorts, ATI-450 n=48

## Cc1cnc(-c2ccnc(C(C)(C)O)n2)cc1-n1c(C)cc(OCc2ncc(F)cc2F)c(Cl)c1=O [ATI-450]
neutrophils; day 7 (baseline 3318.4 cells/μL)
  Neutrophil count: 2514.4 cells/μL
neutrophils; day 7 versus baseline
  Mean reduction in neutrophils: 24%
IL-6 [1]; Homo sapiens, 168 h, read-out: IL-6 inhibition
  inhibition at 50 mg: > 50%
IL-6 [1]; [8]
  Imax (maximum percent inhibition): greater than 96%
IL-1β; [8]
  Imax (maximum percent inhibition): 74%
IL-1β; [9]
  Inhibition of IL-1β versus baseline: ≤ 83.0%
[2]; 10 mg BID, day 7, mean ± SD
  CLss/F: 37.4 ± 10.9 L/h
  Cmin: 8.1 ± 3.1 ng/mL
  Rac, AUCtau (accumulation ratio for AUCtau): 1.4 ± 0.3
  Rac, Cmax (accumulation ratio for Cmax): 1.6 ± 0.6
[2]; 30 mg BID, day 7, mean ± SD
  CLss/F: 33.9 ± 5.9 L/h
  Cmin: 28.8 ± 10.7 ng/mL
  Rac, AUCtau (accumulation ratio for AUCtau): 1.4 ± 0.3
  Rac, Cmax (accumulation ratio for Cmax): 1.2 ± 0.3
[2]; 50 mg BID, day 7, mean ± SD
  CLss/F: 37.3 ± 11.7 L/h
  Cmin: 58.7 ± 32.8 ng/mL
  Rac, AUCtau (accumulation ratio for AUCtau): 1.3 ± 0.4
  Rac, Cmax (accumulation ratio for Cmax): 1.3 ± 0.5
[2]; 10 to 50 mg BID, day 1
  Increase in AUCtau over dose range: 5.9 fold
  Increase in Cmax over dose range: 5.4 fold
[2]; 10 to 50 mg BID, day 7
  Increase in AUCtau over dose range: 5.2 fold
  Increase in Cmax over dose range: 4.2 fold
[2]; all BID dose levels, based on mean Ctrough days 2 through 6
  Day of administration by which steady state appeared to be reached: ≤ 2 days
[2]; human, plasma, oral, 10 mg
  AUC: 288 ± 81.5 ng·h/mL
  AUC(0-t): 365 ± 111 ng·h/mL
  Cmax at 7 day: 51.8 ± 15.8 ng/mL
  Vd/F: 517 ± 203 L
  concentration at 7 day: 24 ± 6.8 ng/mL
[2]; human, plasma, oral, 10 mg, t1/2, 10 mg BID, day 7, mean ± SD
  half-life: 9.6 ± 2.1 h
[2]; human, plasma, oral, 10 mg, 10 mg BID, day 7
  Tmax at 7 day: 2 h
[2]; human, plasma, oral, 30 mg
  AUC: 909 ± 163 ng·h/mL
  AUC(0-t): 1200 ± 309 ng·h/mL
  Cmax at 7 day: 146 ± 33.6 ng/mL
  Vd/F: 483 ± 85.1 L
  concentration at 7 day: 75.6 ± 13.4 ng/mL
[2]; human, plasma, oral, 30 mg, t1/2, 30 mg BID, day 7, mean ± SD
  half-life: 10.3 ± 3.2 h
[2]; human, plasma, oral, 30 mg, 30 mg BID, day 7
  Tmax at 7 day: 2 h
[2]; human, plasma, oral, 50 mg
  AUC: 1510 ± 660 ng·h/mL
  AUC(0-t): 2260 ± 1070 ng·h/mL
  Cmax at 7 day: 219 ± 77.8 ng/mL
  Vd/F: 586 ± 163 L
  concentration at 7 day: 126 ± 55 ng/mL
[2]; human, plasma, oral, 50 mg, t1/2, 50 mg BID, day 7, mean ± SD
  half-life: 11.6 ± 3.7 h
[2]; human, plasma, oral, 50 mg, 50 mg BID, day 7
  Tmax at 7 day: 3 h
[2]; human, plasma, oral, Mean t1/2 across all SAD and MAD cohorts, all SAD and MAD cohorts
  half-life: 9 to 12 h
[2]; human, plasma, oral, Mean terminal t1/2 across doses, 10 to 50 mg BID, day 7
  half-life: 9 to 12 h
[2]; human, plasma, oral, Median tmax across all SAD and MAD cohorts, all SAD and MAD cohorts
  Tmax: 2 to 4 h
[3]
  Tmax: 2 to 4 h
  half-life: 8.5 to 11.2 h
[3]; 10 mg
  AUC(0-inf): 285 ± 78.4 ng·h/mL
  AUC(0-t): 276 ± 77.8 ng·h/mL
  Cmax: 39.4 ± 10.4 ng/mL
  Tmax: 2 h
  Vd/F: 430 ± 124 L
  half-life: 8.5 ± 3.2 h
[3]; 30 mg
  AUC(0-inf): 1100 ± 247 ng·h/mL
  AUC(0-t): 1070 ± 244 ng·h/mL
  Cmax: 122 ± 33.4 ng/mL
  Tmax: 4 h
  Vd/F: 451 ± 202 L
  half-life: 10.7 ± 3.3 h
[3]; 50 mg
  AUC(0-inf): 1460 ± 270 ng·h/mL
  AUC(0-t): 1430 ± 254 ng·h/mL
  Cmax: 161 ± 20.4 ng/mL
  Tmax: 3 h
  Vd/F: 445 ± 94.7 L
  half-life: 9.1 ± 2.4 h
[3]; 100 mg
  AUC(0-inf): 3650 ± 523 ng·h/mL
  AUC(0-t): 3490 ± 476 ng·h/mL
  Cmax: 426 ± 111 ng/mL
  Tmax: 2 h
  Vd/F: 440 ± 190 L
  half-life: 11.2 ± 5.8 h
[3]; single dose 10 mg
  CL/F: 37.0 ± 8.8 L/h
[3]; single dose 30 mg, one subject excluded
  CL/F: 28.4 ± 7.1^a L/h
[3]; single dose 50 mg
  CL/F: 35.1 ± 6.3 L/h
[3]; single dose 100 mg
  CL/F: 27.9 ± 4.3 L/h
[3]; single doses, 10 to 100 mg
  Increase in AUC0-inf across dose range: ~12.8 fold
  Increase in AUC0-t across dose range: ~12.6 fold
  Increase in Cmax across dose range: approximately 10.8 fold
Murine model of NOMID; NOMID mice, relative to placebo
  Effect on bone marrow levels of IL-1β: reduction in bone marrow levels of IL-1β
Murine model of NOMID; transgenic NOMID mice
  Effect on disease: dramatic attenuation of disease
[4]
  Effect in arthritis model: joint protective effects and preserved bone mineral density
[5]
  Imax (maximum percent inhibition): greater than 96%
TNF-α; [8]
  Imax (maximum percent inhibition): greater than 96%
TNF-α; [9]
  Inhibition of TNF-α versus baseline: up to 92.7%
[6]; MAD cohort
  Deaths: 0
  Discontinuations due to TEAEs: 0
  Number of TEAEs: 24
  Patients reporting TEAEs: 12 (50.0) n (%)
  Serious TEAEs: 0
[6]; SAD 10 mg cohort
  Subjects with TEAEs considered related to study drug: 0 subjects
[6]; SAD 30 mg cohort (nausea, headache, dizziness)
  Subjects with TEAEs considered related to study drug: 2 [33%] subjects
[6]; SAD 50 mg cohort (headache)
  Subjects with TEAEs considered related to study drug: 1 [17%] subjects
[6]; SAD 100 mg cohort (dizziness)
  Subjects with TEAEs considered related to study drug: 1 subjects
[6]; SAD and MAD cohorts
  Findings in vital signs, electrocardiograms, or clinical laboratory values: No clinically significant findings
[6]; [10]
  TEAE: Abdominal pain: 2 (4.2) n (%)
  TEAE: Constipation: 3 (6.3) n (%)
  TEAE: Dizziness: 6 (12.5) n (%)
  TEAE: Headache: 10 (20.8) n (%)
  TEAE: Nausea: 2 (4.2) n (%)
  TEAE: Upper respiratory tract infection: 3 (6.3) n (%)
  TEAE: Vomiting: 0 n (%)
[6]; SAD cohort
  Deaths: 0
  Discontinuations due to TEAEs: 0
  Number of TEAEs: 15
  Patients reporting TEAEs: 7 (29.2) n (%)
  Serious TEAEs: 0
IL-6 [7]
  Potency for inhibiting IL-6: comparable to that for TNF-α and IL-8
